We go through six molecules from ChEMBL document CHEMBL1687781, “Comparative biochemical and computational study of the role of naturally occurring mutations at Ambler positions 104 and 170 in GES β-lactamases” (Antimicrob Agents Chemother, 2010).

Experiment [1] can be described thus: Ratio of Kcat to Km for Beta-lactamase GES-1 E104, G170 mutant. The gist of the method:
(§1)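 Purified GES enzymes, released by mild sonication in 20 mM Tris pH 8.0, then Q-Sepharose and S-Sepharose chromatography, >95% pure by SDS-PAGE, in 50 mM KPi pH 7.6. Protein measured by Bradford. β-Lactam substrates hydrolysed at various concentrations, 25°C, in 50 mM NaCl, 50 mM MOPS pH 7.0.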

The nature of experiment [2]: Activity of Beta-lactamase GES-5 E104, S170 mutant. The gist of the method: as §1
A short description of experiment [3]: Ratio of Kcat to Km for Beta-lactamase GES-7 K104, G170 mutant. The gist of the method:
as §1

Experiment [4] can be described thus: Activity of Beta-lactamase GES-13 K104, N170 mutant. The gist of the method: as §1
Experiment [5] is described as follows: Activity of Beta-lactamase GES-2 E104, N170 mutant. The gist of the method: as §1
A short description of experiment [6]: Ratio of Kcat to Km for Beta-lactamase GES-5 E104, S170 mutant. The gist of the method:
as §1

Experiment [7] is described as follows: Activity of Beta-lactamase GES-1 E104, G170 mutant. The gist of the method:
as §1

Experiment [8] in a line: Ratio of Kcat to Km for Beta-lactamase GES-13 K104, N170 mutant. Summed up:
as §1

Experiment [9] in a line: Ratio of Kcat to Km for Beta-lactamase GES-2 E104, N170 mutant. The gist of the method:
as §1

A short description of experiment [10]: Activity of Beta-lactamase GES-6 K104, S170 mutant. The gist of the method: as §1
Experiment [11] in a line: Activity of Beta-lactamase GES-7 K104, G170 mutant. The gist of the method:
as §1

Experiment [12] can be described thus: Ratio of Kcat to Km for Beta-lactamase GES-6 K104, S170 mutant. Summed up: as §1
For experiment [13], the system named is Escherichia coli. The experiment can be described thus: Antimicrobial activity against Escherichia coli DH5[alpha] transformed with pAC-ges1 plasmid encoding Beta-lactamase GES-5 E104, S170 mutant in presence of clavulanic acid at compound/inhibitor ratio of 2:1. Type of experiment: functional. Summed up:
(§2)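 E. coli DH5α host, either untransformed or carrying pACYC184-based clones of the GES variant genes. MICs of penicillin–clavulanate combinations were read by Etest following the manufacturer's recommendations, with penicillin and inhibitor at a 2:1 ratio.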

For experiment [14], the system named is Escherichia coli. Kind of experiment: Antimicrobial activity against Escherichia coli DH5[alpha] transformed with pAC-ges1 plasmid encoding Beta-lactamase GES-2 E104, N170 mutant in presence of clavulanic acid at compound/inhibitor ratio of 2:1 by Etest method. Type of experiment: functional. Summed up:
as §2

Experiment [15] has as its system Escherichia coli. Kind of experiment: Antimicrobial activity against Escherichia coli DH5[alpha] in presence of clavulanic acid at compound/inhibitor ratio of 2:1 by Etest method. Type of experiment: functional. The gist of the method: as §2
The subject of experiment [16] is Escherichia coli. Kind of experiment: Antimicrobial activity against Escherichia coli DH5[alpha] transformed with pAC-ges1 plasmid encoding Beta-lactamase GES-13 K104, N170 mutant in presence of clavulanic acid at compound/inhibitor ratio of 2:1 by Etest method. Type of experiment: functional. The gist of the method: as §2
Experiment [17] relates to Escherichia coli. The experiment can be described thus: Antimicrobial activity against Escherichia coli DH5[alpha] transformed with pAC-ges1 plasmid encoding Beta-lactamase GES-1 E104, G170 mutant in presence of clavulanic acid at compound/inhibitor ratio of 2:1 by Etest method. Type of experiment: functional. The gist of the method: as §2
In experiment [18] the test system is Escherichia coli. Kind of experiment: Antimicrobial activity against Escherichia coli DH5[alpha] transformed with pAC-ges1 plasmid encoding Beta-lactamase GES-7 K104, G170 mutant in presence of clavulanic acid at compound/inhibitor ratio of 2:1 by Etest method. Type of experiment: functional. The gist of the method:
as §2

The subject of experiment [19] is Escherichia coli. Kind of experiment: Antimicrobial activity against Escherichia coli DH5[alpha] transformed with pAC-ges1 plasmid encoding Beta-lactamase GES-6 K104, S170 mutant in presence of clavulanic acid at compound/inhibitor ratio of 2:1 by Etest method. Type of experiment: functional. The gist of the method:
as §2

The test system of experiment [20] is Escherichia coli. Kind of experiment: Antimicrobial activity against Escherichia coli DH5[alpha] transformed with pAC-ges1 plasmid encoding Beta-lactamase GES-7 K104, G170 mutant by Etest method. Type of experiment: functional.
The test system of experiment [21] is Escherichia coli. The experiment can be described thus: Antimicrobial activity against Escherichia coli DH5[alpha] transformed with pAC-ges1 plasmid encoding Beta-lactamase GES-5 E104, S170 mutant by Etest method. Type of experiment: functional.
The test system of experiment [22] is Escherichia coli. Kind of experiment: Antimicrobial activity against Escherichia coli DH5[alpha] transformed with pAC-ges1 plasmid encoding Beta-lactamase GES-2 E104, N170 mutant by Etest method. Type of experiment: functional.
Experiment [23] has as its system Escherichia coli. Kind of experiment: Antimicrobial activity against Escherichia coli DH5[alpha] by Etest method. Type of experiment: functional.
Experiment [24] has as its system Escherichia coli. Kind of experiment: Antimicrobial activity against Escherichia coli DH5[alpha] transformed with pAC-ges1 plasmid encoding Beta-lactamase GES-1 E104, G170 mutant by Etest method. Type of experiment: functional.
Experiment [25] has as its system Escherichia coli. Kind of experiment: Antimicrobial activity against Escherichia coli DH5[alpha] transformed with pAC-ges1 plasmid encoding Beta-lactamase GES-13 K104, N170 mutant by Etest method. Type of experiment: functional.
Experiment [26] concerns Escherichia coli. The experiment can be described thus: Antimicrobial activity against Escherichia coli DH5[alpha] transformed with pAC-ges1 plasmid encoding Beta-lactamase GES-6 K104, S170 mutant by Etest method. Type of experiment: functional.
Experiment [27] can be described thus: Inhibition of Beta-lactamase GES-1 E104, G170 mutant preincubated for 5 mins before substrate addition using cephalothin substrate by spectrophotometry.
The nature of experiment [28]: Inhibition of Beta-lactamase GES-5 E104, S170 mutant preincubated for 5 mins before substrate addition using cephalothin substrate by spectrophotometry.
A short description of experiment [29]: Inhibition of Beta-lactamase GES-13 K104, N170 mutant preincubated for 5 mins before substrate addition using cephalothin substrate by spectrophotometry.
The nature of experiment [30]: Inhibition of Beta-lactamase GES-2 E104, N170 mutant preincubated for 5 mins before substrate addition using cephalothin substrate by spectrophotometry.
Experiment [31] can be described thus: Inhibition of Beta-lactamase GES-6 K104, S170 mutant preincubated for 5 mins before substrate addition using cephalothin substrate by spectrophotometry.

Converted amounts (≈) assume the structure as drawn.

Take `CC1(C)S[C@@H]2[C@H](NC(=O)Cc3ccccc3)C(=O)N2[C@H]1C(=O)O`: the catalytic efficiency (kcat/Km) amounted to 260000 M⁻¹ s⁻¹ in experiment [1]; 360000 M⁻¹ s⁻¹ in [3]; 320000 M⁻¹ s⁻¹ in [6]; 100000 M⁻¹ s⁻¹ in experiment [8]; 70000 M⁻¹ s⁻¹ in experiment [9]; 420000 M⁻¹ s⁻¹ in experiment [12]. The Km in experiment [2] is 88.9 µM; in experiment [4] it was 139 µM; in [5], 87.6 µM; in experiment [7], 120 µM; in [10], 64.2 µM; in [11], 39 µM. Besides, the kcat was 28.6 s⁻¹ in [2]; 13.5 s⁻¹ in [4]; 5.75 s⁻¹ in experiment [5]; 30.5 s⁻¹ in experiment [7]; 27.2 s⁻¹ in experiment [10]; 14.2 s⁻¹ in experiment [11].
In the case of `CC1(C)S[C@@H]2[C@H](NC(=O)[C@H](N)c3ccc(O)cc3)C(=O)N2[C@H]1C(=O)O` [AMOXICILLIN], the MIC with Escherichia coli [13] is 16 µg/mL; in the experiment on Escherichia coli [14], 3 µg/mL; with Escherichia coli [15] it was 2 µg/mL; with Escherichia coli [16] it was 3 µg/mL; with Escherichia coli [17] it was 8 µg/mL; in the experiment with Escherichia coli [18] it was 32 µg/mL. Also, the MIC with Escherichia coli [19] stood at 32 µg/mL.
As for `CO[C@@]1(NC(=O)Cc2cccs2)C(=O)N2C(C(=O)O)=C(COC(N)=O)CS[C@@H]21` [CEFOXITIN], the MIC is 3 µg/mL (≈ 7.02 µM) in the experiment on Escherichia coli [20]; 16 µg/mL (≈ 37.4 µM) against Escherichia coli [21]; 3 µg/mL (≈ 7.02 µM) with Escherichia coli [22]; 2 µg/mL (≈ 4.68 µM) against Escherichia coli [23]; 3 µg/mL (≈ 7.02 µM) in the experiment on Escherichia coli [24]; 3 µg/mL (≈ 7.02 µM) against Escherichia coli [25]. This molecule registered an MIC against Escherichia coli [26] of 48 µg/mL (≈ 112 µM). In addition, the Km in experiment [2] was found to be 221 µM; in experiment [10], 82.3 µM. The values for the kcat in experiment [2] and in [10] were 7.5 s⁻¹ and 12.1 s⁻¹, respectively. Also, the kcat/Km in experiment [6] is 30000 M⁻¹ s⁻¹; in experiment [12] it was 150000 M⁻¹ s⁻¹.
As for `CO/N=C(\C(=O)N[C@@H]1C(=O)N2C(C(=O)O)=C(COC(C)=O)CS[C@H]12)c1csc(N)n1` [CEFOTAXIME], the kcat/Km turned out to be 370000 M⁻¹ s⁻¹ in experiment [1]; 380000 M⁻¹ s⁻¹ in experiment [3]; 30000 M⁻¹ s⁻¹ in experiment [6]; 1.09e+06 M⁻¹ s⁻¹ in experiment [8]; 140000 M⁻¹ s⁻¹ in experiment [9]; 50000 M⁻¹ s⁻¹ in experiment [12]. In addition, the minimum inhibitory concentration (MIC) against Escherichia coli [20] was found to be 1.5 µg/mL (≈ 3.29 µM); against Escherichia coli [21] it was 0.125 µg/mL (≈ 0.274 µM); in the experiment on Escherichia coli [22], 0.75 µg/mL (≈ 1.65 µM); in the experiment on Escherichia coli [23] it was 0.032 µg/mL (≈ 0.0703 µM); against Escherichia coli [24], 1 µg/mL (≈ 2.2 µM); with Escherichia coli [25], 3 µg/mL (≈ 6.59 µM). In the experiment on Escherichia coli [26], inhibition of growth (MIC) required 0.125 µg/mL (≈ 0.274 µM). Further, the Km in experiment [2] was found to be 133 µM; in [4], 63.4 µM; in experiment [5], 261 µM; in experiment [7], 152 µM; in [10], 95.6 µM; in experiment [11], 81.6 µM. For the same molecule, the kcat in [2] was 3.55 s⁻¹; in [4], 69 s⁻¹; in [5], 37.2 s⁻¹; in experiment [7] it was 56.8 s⁻¹; in experiment [10], 5.1 s⁻¹; in experiment [11], 31.4 s⁻¹.
For `CC1(C)[C@H](C(=O)O)N2C(=O)C[C@H]2S1(=O)=O` [SULBACTAM], the IC50 in experiment [27] is 1.5 µM; in [28] it was 4.5 µM; in [29] it was 0.3 µM; in experiment [30], 0.5 µM; in experiment [31], 8 µM.
Regarding `CC1(C)S[C@@H]2[C@H](NC(=O)[C@H](N)c3ccccc3)C(=O)N2[C@H]1C(=O)O` [AMPICILLIN], the MIC against Escherichia coli [20], in the experiment on Escherichia coli [21], in the experiment with Escherichia coli [22], against Escherichia coli [24], in the experiment on Escherichia coli [25] and in the experiment with Escherichia coli [26] was > 256 µg/mL in each case.

The kcat/Km is the turnover number divided by the Michaelis constant. In general, Km refers to the substrate concentration at which the rate is half of its maximum. By kcat is commonly meant the maximal rate divided by the concentration of active sites. A word on the MIC: it is the lowest concentration that inhibits growth of the organism. For orientation: IC50 means the concentration that inhibits the measured activity by half.
